The values that follow come from PubChem BioAssay.

Activity calls are given as the source filed them.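 The calls were made as follows, unless noted: active = duplicate-averaged activation above buffer control mean plus 5 SD of those controls; inactive = the rest.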

A short description of experiment [1]: nonspecific flux increase, KCNQ1-free cells – parental CHO cells, counter-screen for KCNQ1 potentiator project (AID 493006). The conditions noted are these: parental CHO-K1 cells, FluxOR thallium flux, at 10 µM; hits give high values. Summed up: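 Assay system: Untransfected host CHO-K1 cells with FluxOR thallium dye | Probe or stimulus: Potassium/thallium depolarization pulse | Schedule: Overnight 37 °C plating, 90 min RT dye, 20 min compound | Detection: Kinetic thallium-flux fluorescence | Read-out: Max-minus-min fluorescence over baseline, percent of buffer-to-R-L3 span | Benchmarks: Low control buffer, high control R-L3 activator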
(The purpose of a counterscreen is to sort out artefacts and off-target activity.)

The target in experiment [2] is Potassium voltage-gated channel subfamily KQT member 1 (Homo sapiens) (UniProt P51787). As to the kind of experiment: enhancement of KCNQ1 channel thallium flux – FluxOR thallium flux, CHO cells, duplicates, confirmation (AID 493007;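 active = potentiation averaged over duplicate wells exceeding buffer-only control mean by more than 3 SD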;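 as to outcome: cells depolarized by a potassium plus thallium sulfate stimulus after compound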). Particulars: KCNQ1 cell line, FluxOR thallium flux fluorescence, at 10 µM; hits give high values, % of reference activator effect, buffer zero. The gist of the method:
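Material: KCNQ1-expressing CHO cell line; Incubation: FluxOR dye loading 90 min, compound exposure 20 min, room temperature; Detection: FluxOR Tl+ flux fluorescence, 10 s baseline plus 110 s recording; Read-out: percent activation between buffer and R-L3 responses; Control set: buffer-only wells as 0% and R-L3 activator as 100%; Replication: duplicate wells per compound.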

Experiment [3] addresses Potassium voltage-gated channel subfamily KQT member 2 (Rattus norvegicus) (UniProt O88943). Briefly: KCNQ2 thallium flux enhancement – KCNQ2-CHO-K1 cells, selectivity assay for KCNQ1 potentiator project (AID 493009;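 active = mean duplicate potentiation above the buffer control mean plus 5 SD of buffer wells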;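 also: assay conditions were tuned for KCNQ1 rather than KCNQ2 modulators; signal is max minus min fluorescence divided by baseline after thallium stimulus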). Particulars: FluxOR thallium flux fluorescence, at 10 µM; hits give high values, scaled: buffer 0, activator control 100.
Experiment [4] addresses Potassium voltage-gated channel subfamily KQT member 1 (Homo sapiens) (UniProt P51787). Briefly: KCNQ1 activators by electrophysiology – IonWorks patch clamp, KCNQ1-CHO cells, orthogonal assay for KCNQ1 potentiator project, confirmation (AID 493184;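 active = current rise at least 3 SD above the untreated control mean in each of two repeat wells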;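 as to current potentiation: percent change of the same well's current before compound addition so 0% = no change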). Particulars: automated patch clamp current, at 10 µM; hits give high values. Summed up: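 assay system = KCNQ1-expressing CHO cells | medium = external bath solution at pH 7.4 | probe or stimulus = 2,000 ms depolarization, -90 to +40 mV | compound dosing = 10 µM final, single point | measured by = automated voltage clamp, amphotericin B perforated patch | measure = percent current increase versus pre-compound level | replication = duplicates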
In general terms: The patch-clamp technique gives a direct electrical read-out from membranes.

Sequence of Potassium voltage-gated channel subfamily KQT member 1 (Homo sapiens) (P51787 whole entry, looked up): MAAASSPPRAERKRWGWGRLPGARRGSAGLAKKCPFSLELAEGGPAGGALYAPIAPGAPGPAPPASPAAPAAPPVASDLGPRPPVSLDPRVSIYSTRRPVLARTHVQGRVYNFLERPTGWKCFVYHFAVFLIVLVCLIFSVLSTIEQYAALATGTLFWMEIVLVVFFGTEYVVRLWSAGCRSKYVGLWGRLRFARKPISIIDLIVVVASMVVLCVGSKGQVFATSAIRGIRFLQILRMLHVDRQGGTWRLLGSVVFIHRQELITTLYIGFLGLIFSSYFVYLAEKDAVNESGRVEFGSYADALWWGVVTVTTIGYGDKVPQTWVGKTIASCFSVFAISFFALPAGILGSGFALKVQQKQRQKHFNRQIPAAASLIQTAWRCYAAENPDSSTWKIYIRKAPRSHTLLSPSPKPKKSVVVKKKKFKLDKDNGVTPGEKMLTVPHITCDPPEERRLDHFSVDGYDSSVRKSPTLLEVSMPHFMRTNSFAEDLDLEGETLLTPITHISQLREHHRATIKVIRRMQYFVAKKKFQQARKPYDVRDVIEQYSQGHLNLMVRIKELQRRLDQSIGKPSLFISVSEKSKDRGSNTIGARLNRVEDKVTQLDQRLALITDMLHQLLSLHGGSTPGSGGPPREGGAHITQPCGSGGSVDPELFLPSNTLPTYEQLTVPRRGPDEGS
Sequence of Potassium voltage-gated channel subfamily KQT member 2 (Rattus norvegicus) (O88943 whole entry, looked up): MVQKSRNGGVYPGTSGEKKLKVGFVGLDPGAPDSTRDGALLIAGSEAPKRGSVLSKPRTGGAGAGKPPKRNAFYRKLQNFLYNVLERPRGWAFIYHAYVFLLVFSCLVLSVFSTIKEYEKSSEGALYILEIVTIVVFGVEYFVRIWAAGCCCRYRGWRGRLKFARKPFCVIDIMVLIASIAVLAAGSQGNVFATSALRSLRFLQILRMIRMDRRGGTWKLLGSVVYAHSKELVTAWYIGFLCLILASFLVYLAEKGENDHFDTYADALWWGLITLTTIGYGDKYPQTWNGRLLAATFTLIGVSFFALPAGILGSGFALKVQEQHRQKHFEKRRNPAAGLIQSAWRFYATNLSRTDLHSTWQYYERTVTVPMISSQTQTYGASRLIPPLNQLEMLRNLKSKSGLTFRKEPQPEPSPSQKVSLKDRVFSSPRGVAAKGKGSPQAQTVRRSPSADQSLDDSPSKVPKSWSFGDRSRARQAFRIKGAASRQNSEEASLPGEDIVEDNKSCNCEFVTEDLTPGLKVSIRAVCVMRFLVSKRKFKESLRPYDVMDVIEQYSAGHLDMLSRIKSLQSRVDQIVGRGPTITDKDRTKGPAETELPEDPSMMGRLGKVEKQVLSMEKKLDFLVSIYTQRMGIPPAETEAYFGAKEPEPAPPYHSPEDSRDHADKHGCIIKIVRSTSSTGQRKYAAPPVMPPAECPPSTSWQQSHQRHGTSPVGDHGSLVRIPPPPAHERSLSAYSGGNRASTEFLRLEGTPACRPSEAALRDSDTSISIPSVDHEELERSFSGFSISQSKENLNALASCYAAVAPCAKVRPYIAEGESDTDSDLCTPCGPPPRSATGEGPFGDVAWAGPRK

As to `CC(=O)N(C)c1ccc(NC(=O)Cc2cccc3ccccc23)cc1`, the result in experiment [1], in experiment [2], in experiment [3] and in experiment [4] was inactive.
For the compound `O=C(NC(=S)Nc1ccccc1)c1cccs1`, in experiment [1], the activation was 137% (active). Further, the result in experiment [2] and in experiment [4] was inactive. Also, the potentiation in experiment [3] is 142% (active).
Regarding `Cc1cc(/C=C2\C(=N)N3N=C(C(C)C)SC3=NC2=O)c(C)n1Cc1ccccc1`, the outcome in experiment [1], in experiment [2], in experiment [3] and in experiment [4] was inactive.
For the compound `O=C(N/N=C/c1ccccn1)c1cc(Br)ccc1O`, in experiment [1], the activation was 147% (active). Besides, the potentiation in experiment [2] was 24% (active); in experiment [3], 182% (active). For the same compound, in experiment [4], the outcome was inactive.
`CN(C)CC(CCCCC(CN(C)C)C(=O)c1ccccc1)C(=O)c1ccccc1` (stereo not drawn): the result in experiment [1], in experiment [2], in experiment [3] and in experiment [4] was inactive.
For the compound `CC(C)c1nc2oc3c(NCC4CCCO4)ncnc3c2c2c1COC(C)(C)C2` (stereo not drawn), the outcome in experiment [1], in experiment [2], in experiment [3] and in experiment [4] was inactive.
On to `CCC(Cc1ccccc1)n1c(=S)[nH]c2ccccc2c1=O` (stereo not drawn), for which the outcome in experiment [1], in experiment [3] and in experiment [4] was inactive. In experiment [2], the potentiation is 19% (active).
In the case of `COC(=O)c1sc(NC(=S)NC(=O)c2ccccc2C)nc1C`, the activation in experiment [1] was 187% (active). Moreover, the figures for the potentiation in experiment [2] and in experiment [3] were 50% (active) and 204% (active), respectively. Moreover, the outcome in experiment [4] was inactive.
On to `COc1cccc(-c2cn(-c3cccc(C(F)(F)F)c3)c(=S)[nH]2)c1`, for which the result in experiment [1], in experiment [2], in experiment [3] and in experiment [4] was inactive.
Regarding `CCOC(=O)Cc1cc(=O)n2[nH]c(C)c(-c3ccc(Cl)cc3)c2n1`, the outcome in experiment [1], in experiment [2], in experiment [3] and in experiment [4] was inactive.
As to `CCOC(=O)c1c(-c2ccc(C)o2)csc1NC(=S)NC(=O)N(C)C`, the activation in experiment [1] is 266% (active). For the same compound, the potentiation in experiment [2] is 171% (active); in experiment [3] it was 314% (active). In addition, in experiment [4], the result was inactive.
Turning to `COc1ccccc1CNCc1cccc(Oc2ccccc2)c1`, the result in experiment [1], in experiment [2], in experiment [3] and in experiment [4] was inactive.
Take `CCOc1ccc(-c2noc(CCC(=O)NC3CCCC3)n2)cc1OC`: the result in experiment [1], in experiment [2], in experiment [3] and in experiment [4] was inactive.
For `CSc1nnc(-c2ccccc2)o1`, the result in experiment [1], in experiment [2], in experiment [3] and in experiment [4] was inactive.
`Cc1nc2c(c3c1[nH]c1ccccc13)C(=O)CC(C)(C)C2`: the result in experiment [1], in experiment [2], in experiment [3] and in experiment [4] was inactive.
As for `CC(=O)c1cccc(NC(=S)NC(=O)c2ccc(Cl)cc2)c1`, the result in experiment [1], in experiment [2], in experiment [3] and in experiment [4] was inactive.
For the compound `CC1=CC(=O)C(C(C)C)=CC1=NC(=O)c1ccc(C)cc1`, the outcome in experiment [1], in experiment [2], in experiment [3] and in experiment [4] was inactive.
Take `O=c1[nH]cc(-c2ccccc2)c(=O)[nH]1`: the outcome in experiment [1], in experiment [2], in experiment [3] and in experiment [4] was inactive.
In the case of `O=C(NC(=S)N(Cc1ccccc1)Cc1ccccc1)c1ccccc1F`, in experiment [1], the activation was 225% (active). Further, the potentiation in experiment [2] was 208% (active); in experiment [3], 338% (active). Besides, the outcome in experiment [4] was inactive.
On to `COc1ccc(S(=O)(=O)NCCCN2CCOCC2)cc1F`, for which the result in experiment [1], in experiment [2], in experiment [3] and in experiment [4] was inactive.
For the compound `Cc1cc(C)c2ccc(C)[n+]([O-])c2c1O`, the result in experiment [1], in experiment [2], in experiment [3] and in experiment [4] was inactive.
Turning to `C/C(=N\NC(=O)c1cc2ccccc2cc1O)c1ccccn1`, in experiment [1], the activation is 157% (active). Also, the potentiation in experiment [2] was 38.5% (active); in experiment [3], 169% (active). The current potentiation in experiment [4] is 21.5% (active).
Take `CC1CCN(C(=S)NC(=O)c2cccc([N+](=O)[O-])c2)CC1`: the activation in experiment [1] was 207% (active). Moreover, the results for the potentiation in experiment [2] and in experiment [3] were 41.5% (active) and 189% (active), respectively. Moreover, the result in experiment [4] was inactive.
As to `O=C(NC(=S)N1CCN(c2c(Cl)cccc2[N+](=O)[O-])CC1)c1cccs1`, in experiment [1], the activation was 236% (active). In addition, the potentiation in experiment [2] is 156% (active); in experiment [3], 375% (active). For the same compound, the outcome in experiment [4] was inactive.
As for `Cc1ccc(C(C)C)c(OCc2n[nH]c(=S)o2)c1`, the activation in experiment [1] is 154% (active). In addition, the potentiation was 27% (active) in experiment [2] and 160% (active) in experiment [3]. The outcome in experiment [4] was inactive.
As for `CN(C)CCNc1ncnc2c1sc1nc(N3CCCC3)c3c(c12)CC(C)(C)OC3`, the outcome in experiment [1], in experiment [3] and in experiment [4] was inactive. Also, the potentiation in experiment [2] is 32% (active).
`O=[N+]([O-])c1ccc(/C([O-])=C(/C(=S)NCc2ccco2)[n+]2ccccc2)cc1`: the result in experiment [1], in experiment [2], in experiment [3] and in experiment [4] was inactive.
As to `O=C(NC(=S)N1CCN(c2ccc([N+](=O)[O-])cc2Cl)CC1)c1ccco1`, the result in experiment [1], in experiment [2], in experiment [3] and in experiment [4] was inactive.
For the compound `NS(=O)(=O)c1ccc(CCNC(=O)COC(=O)c2cc([N+](=O)[O-])ccc2N2CCOCC2)cc1`, the outcome in experiment [1], in experiment [2], in experiment [3] and in experiment [4] was inactive.
As to `CCOc1ccc(NC(=O)C2CCN(S(=O)(=O)c3cccnc3)CC2)cc1`, the outcome in experiment [1], in experiment [2], in experiment [3] and in experiment [4] was inactive.
`COc1ccc2c(CCNC(=O)CN3C(=O)c4ccccc4C3=O)c[nH]c2c1`: the outcome in experiment [1], in experiment [2], in experiment [3] and in experiment [4] was inactive.
Turning to `Cc1ccc(N=Nc2ccc(O)c3ncccc23)cc1`, the activation in experiment [1] is 185% (active). Besides, the potentiation was 52.5% (active) in experiment [2] and 229% (active) in experiment [3]. For the same compound, in experiment [4], the result was inactive.
